ChEMBL document CHEMBL2176870 (J Med Chem, 2012)
≈ marks a conversion by molar mass, not a printed value. Calls of active or inactive are those of the source. The rule behind the calls is not given here.

Tests used:
[1] = Terminal elimination half life in Sprague-Dawley rat liver at 2 x 50 mg/kg, iv; type: ADME, organism-based; set-up: dose 50 mg/kg, route intravenous; conditions: read-out: beta t1/2 (converted)
In short: (§1)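 Female Sprague–Dawley rats given two iv doses of 50 mg/kg. Levels measured in plasma, liver, kidney, brain, heart and lung. Cmax reported as ng/g for tissue and ng/mL for plasma; AUC(0–∞) as ng·h/mL. Half-life is the terminal elimination value.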

[2] = Thermodynamic aqueous solubility of the compound in 20% hydroxypropyl-beta-cyclodextrin; type: physicochemical; conditions: 20% hydroxypropyl-beta-cyclodextrin in water; read-out: Therm_solubility
In short: (§2)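 Solubility measured in an aqueous solution containing 20% hydroxypropyl-β-cyclodextrin together with 1–5% glucose.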

[3] = Terminal elimination half life in Sprague-Dawley rat heart at 2 x 50 mg/kg, iv; type: ADME, organism-based; set-up: dose 50 mg/kg, route intravenous; conditions: read-out: beta t1/2 (converted); in short: as §1
[4] = AUC (0 to infinity) in Sprague-Dawley rat liver at 2 x 50 mg/kg, iv; type: ADME, organism-based; set-up: time infinity, dose 50 mg/kg, route intravenous; in short: as §1
Staphylococcus aureus [5] = experiment: Antibacterial activity against methicillin-resistant Staphylococcus aureus NRS382 infected in Swiss mouse; type: functional
In short: (§3)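 Murine lethal systemic infection by intraperitoneal MRSA challenge. A single subcutaneous dose was given 5 min after infection.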

Moraxella catarrhalis = experiment: Antibacterial activity against Moraxella catarrhalis; type: functional
[6] = system: Staphylococcus haemolyticus; experiment: Antibacterial activity against methicillin-resistant Staphylococcus haemolyticus; type: functional
[7] = Thermodynamic aqueous solubility of the compound in 1 to 5% of glucose; type: physicochemical; conditions: 1 to 5% glucose in water; read-out: Therm_solubility; in short: as §2
Streptococcus pneumoniae = experiment: Antibacterial activity against Streptococcus pneumoniae D39 after 18 hrs by broth microdilution method; type: functional; conditions: D39, 18 h
In short: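 CLSI broth microdilution with 2-fold dilutions from 0.06 to 64 μg/mL. Cation-adjusted Mueller–Hinton broth with 2.5% lysed horse blood, inoculum 5 × 10^5 CFU/mL, grown at 35 °C for 18 h in 5% CO2. MIC is the lowest concentration showing no visible growth.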

Staphylococcus aureus [8] = experiment: Antibacterial activity against community acquired methicillin-resistant Staphylococcus aureus; type: functional
[9] = Terminal elimination half life in Sprague-Dawley rat plasma at 2 x 50 mg/kg, iv; type: ADME, organism-based; set-up: dose 50 mg/kg, route intravenous; conditions: read-out: beta t1/2 (converted); in short: as §1
Staphylococcus aureus [10] = experiment: Antibacterial activity against methicillin-resistant Staphylococcus aureus NRS384 assessed as killing activity at 600 to 1200 mg q8h with prolonged infusion of 2 hrs; type: functional, organism-based
Staphylococcus aureus [11] = experiment: Antibacterial activity against methicillin-resistant Staphylococcus aureus NRS384 infected in Swiss mouse; type: functional; in short: as §3
[12] = system: Staphylococcus epidermidis; experiment: Antibacterial activity against methicillin-resistant Staphylococcus epidermidis; type: functional

CCc1cc(O)c(Oc2ccc(C(N)=O)cc2F)cc1F
half-life [1]: 9.2 h
solubility thermodynamic [2]: 11.3 mg/mL (≈ 38500 µM)
half-life [3]: 5 h
AUC(0-inf) [4]: 105 µg·h/mL
ED50 (Staphylococcus aureus [5]): 19.3 mg/kg
MIC90 (Moraxella catarrhalis): 2 µg/mL (≈ 6.82 µM)
MIC90 [6]: 0.5 µg/mL (≈ 1.7 µM)
solubility thermodynamic [7]: 11.3 mg/mL (≈ 38500 µM)
MIC (Streptococcus pneumoniae): > 32 µg/mL
MIC90 (Staphylococcus aureus [8]): ≤ 0.03 µg/mL
half-life [9]: 4.9 h
Activity (Staphylococcus aureus [10]): Active
ED50 (Staphylococcus aureus [11]): 45.1 mg/kg
MIC90 [12]: 2 µg/mL (≈ 6.82 µM)
